Source: ChEMBL document CHEMBL2331205, “Anti-hepatitis B virus and anti-cancer activities of novel isoflavone analogs” (Eur J Med Chem, 2013)

Legend:
[1] = system: Hepatitis B virus; experiment: Antiviral activity against HBV infected in human HepG2(2.2.15) cells assessed as inhibition of viral replication after 9 days by fluorescence PCR method; assay type: functional, organism-based; conditions: HepG2 2.2.15, 216 h
Method in brief: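 HepG2 2.2.15 cells given a range of compound concentrations for nine days; HBV DNA quantified by fluorescence PCR. IC50 taken as the concentration giving 50% inhibition of HBV DNA replication.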

[2] = Growth inhibition of human L02 cells after 48 hrs by MTT assay; assay type: functional, cell-based; conditions: L02, 48 h
Method in brief: (§1)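 Cells seeded at 8000/well, treated 24 h later in duplicate with a range of concentrations (DMSO stock 10 g/L diluted in fresh medium), 48 h at 37 °C, 5% CO2. MTT (5 mg/ml in PBS) added for 4 h, formazan dissolved in DMSO, absorbance read at 570 nm. IC50 is the concentration giving 50% survival.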

[3] = Growth inhibition of human QGY7701 cells after 48 hrs by MTT assay; assay type: functional; conditions: QGY7701, 48 h; method in brief: as §1
[4] = system: Hepatitis B virus; experiment: Antiviral activity against HBV infected in human HepG2(2.2.15) cells assessed as inhibition of HBsAg production after 9 days by ELISA; assay type: functional, organism-based; conditions: HepG2 2.2.15, 216 h
Method in brief: (§2)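 HepG2 2.2.15 cells (HBV-producing) given a range of compound concentrations for nine days; culture supernatants collected and HBsAg or HBeAg levels measured by ELISA. IC50 taken as the concentration giving 50% inhibition of antigen level.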

[5] = Cytotoxicity against human HepG2(2.2.15) cells compound treated for 48 hrs followed by incubation for 9 days by MTT assay; assay type: cell-based
Method in brief: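 HepG2 2.2.15 cells kept 48 h in plates before adding compounds (DMSO stocks serially diluted in medium), then incubated at 37 °C for 9 days. Media-only wells as blank. MTT (5 g/L) added 4 h before lysis in 10% SDS/50% DMF, pH 7.2; OD at 570 nm gives percent cell death; CC50 derived.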

[6] = system: Huh-7; experiment: Growth inhibition of human HuH7 cells after 48 hrs by MTT assay; assay type: functional, cell-based; conditions: Huh-7, 48 h; method in brief: as §1
[7] = Selectivity index, ratio of CC50 for human HepG2(2.2.15) cells to IC50 for HBV infected in human HepG2(2.2.15) cells assessed as inhibition of viral replication; assay type: functional
Method in brief: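 Selectivity index calculated as CC50 in HepG2 2.2.15 cells (MTT, 9-day exposure) divided by IC50 for HBV DNA reduction measured by fluorescence PCR after 9 days.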

[8] = system: A549; experiment: Growth inhibition of human A549 cells after 48 hrs by MTT assay; assay type: functional, cell-based; conditions: A549, 48 h; method in brief: as §1
[9] = system: HeLa; experiment: Growth inhibition of human HeLa cells after 48 hrs by MTT assay; assay type: functional, cell-based; method in brief: as §1
[10] = system: Hepatitis B virus; experiment: Antiviral activity against HBV infected in human HepG2(2.2.15) cells assessed as inhibition of HBeAg production after 9 days by ELISA; assay type: functional, organism-based; conditions: HepG2 2.2.15, 216 h; method in brief: as §2
[11] = Selectivity index, ratio of CC50 for human HepG2(2.2.15) cells to IC50 for HBV infected in human HepG2(2.2.15) cells assessed as inhibition of HBsAg production; assay type: functional
Method in brief: (§3)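 Selectivity index calculated as CC50 in HepG2 2.2.15 cells (MTT, 9-day exposure) divided by IC50 for HBeAg or HBsAg reduction (ELISA of 9-day supernatants).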

[12] = Selectivity index, ratio of CC50 for human HepG2(2.2.15) cells to IC50 for HBV infected in human HepG2(2.2.15) cells assessed as inhibition of HBeAg production; assay type: functional; method in brief: as §3

COc1ccc2c(=O)c(/C=C/C(=O)Nc3ccc(C)cc3)coc2c1
IC50 [1]: 28.2 µM | IC50 [2]: > 200 µM | IC50 [3]: 39.3 µM | IC50 [4]: > 100 µM | CC50 at 48 h [5]: 979 µM | IC50 [6]: > 100 µM | Ratio CC50/IC50 [7]: 34.69 | IC50 [8]: 17.5 µM | IC50 [9]: 24.1 µM | IC50 [10]: > 100 µM

COc1ccc(NC(=O)/C=C/c2coc3cc(OC)ccc3c2=O)cc1
IC50 [1]: 14.2 µM | IC50 [2]: > 200 µM | IC50 [3]: > 100 µM | IC50 [4]: > 100 µM | CC50 at 48 h [5]: 718 µM | IC50 [6]: > 100 µM | Ratio CC50/IC50 [7]: 50.38 | IC50 [8]: 23 µM | IC50 [9]: 13 µM | IC50 [10]: > 100 µM

COc1ccc2c(=O)c(/C=C/C(=O)NCc3ccccc3)coc2c1
IC50 [1]: 56.8 µM | IC50 [2]: > 200 µM | IC50 [3]: > 100 µM | IC50 [4]: > 100 µM | CC50 at 48 h [5]: 376 µM | IC50 [6]: 13.6 µM | Ratio CC50/IC50 [7]: 6.62 | IC50 [8]: 11.8 µM | IC50 [9]: 33.4 µM | IC50 [10]: > 100 µM

COc1ccc2c(=O)c(/C=C/C(=O)Nc3cccc(C)c3)coc2c1
IC50 [1]: 34.9 µM | IC50 [2]: > 200 µM | IC50 [3]: > 100 µM | IC50 [4]: > 100 µM | CC50 at 48 h [5]: 554 µM | IC50 [6]: 15.5 µM | Ratio CC50/IC50 [7]: 15.85 | IC50 [8]: > 100 µM | IC50 [9]: > 100 µM | IC50 [10]: > 100 µM

COc1ccc2c(=O)c(/C=C/C(=O)NCc3ccc(F)cc3)coc2c1
IC50 [1]: 11.2 µM | IC50 [2]: > 200 µM | IC50 [3]: 7.96 µM | IC50 [4]: 58.8 µM | CC50 at 48 h [5]: 133 µM | IC50 [6]: 20.9 µM | Ratio CC50/IC50 [7]: 11.84 | Ratio CC50/IC50 [11]: 2.26 | IC50 [8]: > 100 µM | IC50 [9]: > 100 µM | IC50 [10]: > 100 µM

COc1ccc2c(=O)c(/C=C/C(=O)Nc3ccccc3C)coc2c1
IC50 [1]: > 100 µM | IC50 [2]: > 200 µM | IC50 [3]: 22.4 µM | IC50 [4]: 14.9 µM | CC50 at 48 h [5]: 59.7 µM | IC50 [6]: 26.9 µM | Ratio CC50/IC50 [11]: 4 | IC50 [8]: 23.4 µM | Ratio CC50/IC50 [12]: 3.77 | IC50 [9]: 7.27 µM | IC50 [10]: 15.8 µM

O=C(/C=C/c1coc2cc(O)ccc2c1=O)NCc1ccc(F)cc1
IC50 [1]: 33.5 µM | IC50 [2]: > 200 µM | IC50 [3]: > 100 µM | IC50 [4]: > 100 µM | CC50 at 48 h [5]: 357 µM | IC50 [6]: > 100 µM | Ratio CC50/IC50 [7]: 10.68 | IC50 [8]: > 100 µM | IC50 [9]: > 100 µM | IC50 [10]: > 100 µM

COc1ccc(NC(=O)/C=C/c2coc3cc(O)ccc3c2=O)cc1
IC50 [1]: 7.01 µM | IC50 [2]: > 200 µM | IC50 [3]: > 100 µM | IC50 [4]: > 100 µM | CC50 at 48 h [5]: 976 µM | IC50 [6]: > 100 µM | Ratio CC50/IC50 [7]: 139.21 | IC50 [8]: 12.8 µM | IC50 [9]: > 100 µM | IC50 [10]: > 100 µM

COc1ccc2c(=O)c(/C=C/C(=O)NCc3cccc(F)c3)coc2c1
IC50 [1]: 75.4 µM | IC50 [2]: > 200 µM | IC50 [3]: 28.6 µM | IC50 [4]: 83.8 µM | CC50 at 48 h [5]: 475 µM | IC50 [6]: 10.1 µM | Ratio CC50/IC50 [7]: 6.3 | Ratio CC50/IC50 [11]: 5.67 | IC50 [8]: 26.9 µM | IC50 [9]: 17.6 µM | IC50 [10]: > 100 µM

COc1ccc2c(=O)c(/C=C/C(=O)Nc3ccccc3OC)coc2c1
IC50 [1]: > 100 µM | IC50 [2]: > 200 µM | IC50 [3]: 17.6 µM | IC50 [4]: > 100 µM | CC50 at 48 h [5]: 1050 µM | IC50 [6]: 32.3 µM | IC50 [8]: > 100 µM | IC50 [9]: > 100 µM | IC50 [10]: > 100 µM

COc1ccc2c(=O)c(/C=C/C(=O)NCc3ccccc3F)coc2c1
IC50 [1]: 68.6 µM | IC50 [2]: > 200 µM | IC50 [3]: 34 µM | IC50 [4]: 52.1 µM | CC50 at 48 h [5]: 146 µM | IC50 [6]: 8.45 µM | Ratio CC50/IC50 [7]: 2.13 | Ratio CC50/IC50 [11]: 2.8 | IC50 [8]: > 100 µM | IC50 [9]: > 100 µM | IC50 [10]: > 100 µM

COc1ccc2c(=O)c(/C=C/C(=O)NCCc3cccc(F)c3)coc2c1
IC50 [1]: > 100 µM | IC50 [2]: > 200 µM | IC50 [3]: 23.4 µM | IC50 [4]: > 100 µM | CC50 at 48 h [5]: 1030 µM | IC50 [6]: 8.96 µM | IC50 [8]: 9.77 µM | IC50 [9]: 15.3 µM | IC50 [10]: > 100 µM
